Experimental data as given in ChEMBL document CHEMBL4715895, “Synthesis of erythro- B13 enantiomers and stereospecific action of full set of B13-isomers in MCF7 breast carcinoma cells: Cellular metabolism and effects on sphingolipids” (Bioorg Med Chem, 2021).

Key:
MCF7 [1] = test: Antiproliferative activity against human MCF7 cells assessed as growth inhibition after 48 hrs by MTT assay; type: functional, cell-based; details: MCF7, 48 h
MCF7 [2] = test: Antiproliferative activity against human MCF7 cells assessed as growth inhibition after 72 hrs by MTT assay; type: functional, cell-based; details: MCF7, 72 h
Outline: (§1)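 MCF7 (RPMI 1640 with 10% FBS, 2mM L-glutamine, 37°C, 5% CO2) harvested in exponential growth, then exposed to each B13 stereoisomer for the stated time. Viable cells were quantified by MTT and expressed as % of untreated control (means ± st dev, 5 replicates). IC50 values were derived per time point.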

[3] = Drug uptake in human MCF7 cells at 1 to 10 uM after 24 hrs by HPLC-MS/MS analysis; type: ADME, cell-based; details: mcf7, 24 h, dose 1-10 µM
Outline: (§2)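 MCF7 cells received 1, 5 or 10uM of each isomer for 1h or 24h as stated. Intracellular isomer levels were quantified by UHPLC-MS/MS of lipid extracts from cell pellets. Data are means ± st dev of triplicates.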

MCF7 [4] = test: Antiproliferative activity against human MCF7 cells assessed as growth inhibition after 24 hrs by MTT assay; type: functional, cell-based; details: MCF7, 24 h; outline: as §1
[5] = Drug metabolism in human MCF7 cells assessed as ceramidase mediated C16 metabolite formation after 24 hrs by UHPLC-MS/MS analysis; type: ADME, cell-based; details: mcf7, 24 h
Outline: (§3)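 Cells were treated with 10uM of each isomer for 24h, then pellets were collected and lipids extracted. C16 and C24:1 analogs were quantified by UHPLC-MS/MS as pmol/nmol lipid phosphate, referenced against standards. Values are means ± st dev of triplicates from 3 separate experiments.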

[6] = Drug metabolism in human MCF7 cells assessed as ceramidase mediated C24:1 metabolite formation after 24 hrs by UHPLC-MS/MS analysis; type: ADME, cell-based; details: mcf7, 24 h; outline: as §3
[7] = Drug metabolism in human MCF7 cells assessed as reduction in endogenous sphingosine level at 1 to 10 uM after 24 hrs by UHPLC-MS/MS analysis; type: ADME, cell-based; details: mcf7, 24 h, dose 1-10 µM
Outline: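 Isomers were applied at 1, 5 and 10uM for 24h. Endogenous Sph was measured in extracted pellet lipids by UHPLC-MS/MS (pmol/nmol lipid phosphate); the Cer/Sph ratio was also calculated. Values are triplicate means ± st dev versus control.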

[8] = Drug metabolism in human MCF7 cells assessed as ceramidase-mediated C16 metabolite formation at 1 to 10 uM after 24 hrs by UHPLC-MS/MS analysis; type: ADME, cell-based; details: mcf7, 24 h, dose 1-10 µM
[9] = Drug uptake in human MCF7 cells at 1 to 10 uM after 1 hr by HPLC-MS/MS analysis; type: ADME, cell-based; details: mcf7, 1 h, dose 1-10 µM; outline: as §2
[10] = Drug metabolism in human MCF7 cells assessed as elevation of =<C18-ceramide metabolite at 10 uM after 24 hr by UHPLC-MS/MS analysis; type: ADME, cell-based; details: mcf7, 24 h
Outline: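 Each isomer was given at 10uM to MCF7 cells for 24h. Lipid extracts of the cell pellets were profiled by UHPLC-MS/MS for Cn-Cer species, normalized to lipid phosphate (pmol/nmol). Data are means ± st dev of triplicates, compared with vehicle control (p<0.05).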

[11] = Drug metabolism in human MCF7 cells assessed as increase in C24-dihydroceramide elevation at 10 uM after 1 hr by UHPLC-MS/MS analysis; type: ADME, cell-based; details: mcf7, 1 h
Outline: (§4)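 After 1h of exposure to 10uM of each isomer, MCF7 pellets were extracted. Endogenous Cn-Cer and Cn-dhCer species were quantified by UHPLC-MS/MS as pmol/nmol lipid phosphate. Results are triplicate means ± st dev versus control.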

[12] = Drug metabolism in human MCF7 cells assessed as increase in C24:1-dihydroceramide elevation at 10 uM after 1 hr by UHPLC-MS/MS analysis; type: ADME, cell-based; details: mcf7, 1 h; outline: as §4
[13] = Drugmetabolism in human MCF7 cells assessed as formation of phosphorylated free sphingoid base at 1 to 10 uM after 24 hrs by UHPLC-MS/MS analysis; type: ADME, cell-based; details: mcf7, 24 h, dose 1-10 µM
[14] = Drug metabolism in human MCF7 cells assessed as increase in C26-dihydroceramide elevation at 10 uM after 1 hr by UHPLC-MS/MS analysis; type: ADME, cell-based; details: mcf7, 1 h; outline: as §4
[15] = Drug metabolism in human MCF7 cells assessed as increase in C26:1-dihydroceramide elevation at 10 uM after 1 hr by UHPLC-MS/MS analysis; type: ADME, cell-based; details: mcf7, 1 h; outline: as §4
[16] = Drug metabolism in human MCF7 cells assessed as increase in C16-ceramide metabolite formation at 10 uM after 1 hr by UHPLC-MS/MS analysis; type: ADME, cell-based; details: mcf7, 1 h; outline: as §4
[17] = Drug metabolism in human MCF7 cells assessed as reduction in elevation of C26-ceramide metabolite formation at 10 uM after 1 hr by UHPLC-MS/MS analysis; type: ADME, cell-based; details: mcf7, 1 h; outline: as §4
[18] = Drug metabolism in human MCF7 cells assessed as increase in C14-ceramide metabolite formation at 10 uM after 1 hr by UHPLC-MS/MS analysis; type: ADME, cell-based; details: mcf7, 1 h; outline: as §4

Row | SMILES | IC50 (MCF7 [1]) | IC50 (MCF7 [2]) | Drug uptake [3] | IC50 (MCF7 [4]) | Drug metabolism [5] | Drug metabolism [6] | Drug metabolism [7] | Drug metabolism [8] | Drug uptake [9] | Drug metabolism [10] | Drug metabolism [11] | Drug metabolism [12] | Drug metabolism [13] | Drug metabolism [14] | Drug metabolism [15] | Drug metabolism [16] | Drug metabolism [17] | Drug metabolism [18]
1 | CCCCCCCCCCCCCC(=O)N[C@@H](CO)[C@@H](O)c1ccc([N+](=O)[O-])cc1 | 43.6 µM | 46.6 µM | Active | 54.1 µM | Metabolite_Detected | Metabolite_Detected | Metabolite_Detected | Metabolite_Detected | Active |  |  |  |  |  |  |  |  | 
2 | CCCCCCCCCCCCCC(=O)N[C@@H](CO)[C@H](O)c1ccc([N+](=O)[O-])cc1 | 8.08 µM | 9.39 µM | Not Active | 10.2 µM | Metabolite_Detected | Metabolite_Detected |  | Metabolite_Detected | Active | Metabolite_Detected | Metabolite_Detected | Metabolite_Detected | Metabolite_Detected | Metabolite_Detected | Metabolite_Detected |  |  | 
3 | CCCCCCCCCCCCCC(=O)N[C@H](CO)[C@H](O)c1ccc([N+](=O)[O-])cc1 | 35.6 µM | 37 µM | Active | 42.3 µM | Metabolite_Detected | Metabolite_Detected | Metabolite_Detected | Metabolite_Detected | Active |  |  |  |  |  |  | Metabolite_Detected | Metabolite_Detected | Metabolite_Detected
4 | CCCCCCCCCCCCCC(=O)N[C@H](CO)[C@@H](O)c1ccc([N+](=O)[O-])cc1 | 13.1 µM | 13.5 µM | Active | 18 µM | Metabolite_Detected | Metabolite_Detected | Metabolite_Detected | Metabolite_Detected | Active |  |  |  |  |  |  |  |  | 
